Measured values: ChEMBL document CHEMBL3232745, “Design, synthesis and evaluation of novel diaryl pyrrolopyrimidine and pyrrolothiazine derivatives as inhibitors of tumor necrosis factor stimulated gene-14 (TSG-14) production” (2014)

The molecules below were run on Rattus norvegicus (assay: Antiinflammatory activity in albino rat assessed as inhibition of LPS-induced TSG-14 production at 30 mg/kg, po administered 30 mins before LPS challenge measured after 4 to 6 hrs by ELISA relative to control).
Format: functional
How it was run: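 Male albino rats (~200 g), three per group, dosed orally with compound suspended in 0.5% carboxymethylcellulose. LPS (Escherichia coli B055/B5, 0.1 mg/kg ip) was given 30 min after dosing. Sera were collected 4-6 h after LPS and assayed in duplicate by sandwich ELISA for rat PTX3/TSG-14 (detection limit <0.02 ng/mL). Percent inhibition was taken against an untreated LPS control, as mean ± S.E.M. (n = 3).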

Compared with `Cc1ccc(-c2cc3c(=N)n(N)c(=S)[nH]c3n2-c2ccccc2)cc1`, `N=c1c2cc(-c3ccc(Br)cc3)n(-c3ccccc3)c2[nH]c(=S)n1N` is higher in inhibition in vivo at 30 mg/kg: 0% for the first, 33% for the second.

Compared with `CCn1c(=S)[nH]c2c(cc(-c3ccc(Cl)cc3)n2-c2ccccc2)c1=N`, `CCn1c(=S)[nH]c2c(cc(-c3ccc(Br)cc3)n2-c2ccccc2)c1=N` is higher in inhibition in vivo at 30 mg/kg: 61% for the first, 80% for the second.

Going from `N=c1sc(=S)[nH]c2c1cc(-c1ccccc1)n2-c1ccccc1` to `N=c1sc(=S)[nH]c2c1cc(-c1ccc(Br)cc1)n2-c1ccccc1`, the inhibition in vivo at 30 mg/kg rises from 0% to 44%.

Compared with `CCn1c(=S)[nH]c2c(cc(-c3ccccc3)n2-c2ccccc2)c1=N`, `N=c1c2cc(-c3ccccc3)n(-c3ccccc3)c2[nH]c(=S)n1N` is lower in inhibition in vivo at 30 mg/kg: 65% for the first, 23% for the second.

Compared with `CCC(C)Sc1nc2c(cc(-c3ccc(Br)cc3)n2-c2ccccc2)c(=N)s1` (stereo not given), `CCC(C)Sc1nc2c(cc(-c3ccc(C)cc3)n2-c2ccccc2)c(=N)s1` (stereo not given) is lower in inhibition in vivo at 30 mg/kg: 70% for the first, 2% for the second.

Going from `CCSc1nc2c(cc(-c3ccc(C)cc3)n2-c2ccccc2)c(=N)s1` to `CCSc1nc2c(cc(-c3ccc(Br)cc3)n2-c2ccccc2)c(=N)s1`, the inhibition in vivo at 30 mg/kg rises from 0% to 1%.

Going from `CCSc1nc2c(cc(-c3ccc(Cl)cc3)n2-c2ccccc2)c(=N)s1` to `CCC(C)Sc1nc2c(cc(-c3ccc(Cl)cc3)n2-c2ccccc2)c(=N)s1` (stereo not given), the inhibition in vivo at 30 mg/kg rises from 1% to 2%.

First: N=c1sc(=S)[nH]c2c1cc(-c1ccc(Cl)cc1)n2-c1ccccc1
Second: Cc1ccc(-c2cc3c(=N)sc(=S)[nH]c3n2-c2ccccc2)cc1
The inhibition in vivo at 30 mg/kg of the first is higher: 2% for the first, 0% for the second.

First: N=c1c2cc(-c3ccc(Cl)cc3)n(-c3ccccc3)c2[nH]c(=S)n1N
Second: CCn1c(=S)[nH]c2c(cc(-c3ccc(C)cc3)n2-c2ccccc2)c1=N
The inhibition in vivo at 30 mg/kg of the first is lower: 0% for the first, 60% for the second.

First: CCSc1nc2c(cc(-c3ccccc3)n2-c2ccccc2)c(=N)s1
Second: CCC(C)Sc1nc2c(cc(-c3ccccc3)n2-c2ccccc2)c(=N)s1 (stereo not given)
The inhibition in vivo at 30 mg/kg of the first is lower: 0% for the first, 50% for the second.
